Source: ChEMBL document CHEMBL1933064, “Synthesis and evaluation of potential inhibitors of human and Escherichia coli histidine triad nucleotide binding proteins” (Bioorg Med Chem Lett, 2012)
Calls of active or inactive are those of the source. The calls are words filed in the database; no cut-off is given here.

Columns and labels:
[1] = Non-competitive inhibition of Escherichia coli HinT using tryptamine 5'-adenosine phosphoramidate as substrate compound pre-incubated for 30 secs prior substrate addition measured for 2 mins by Dixon plot analysis
How it was run: (§1)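 Phosphoramidase assay on fluorogenic tryptamine 5'-adenosine phosphoramidate (TpAd), ecHinT or hHint1 enzyme. Enzyme pre-incubated with inhibitor 30 s at 25 °C, then substrate added. Hydrolysis followed as fluorescence rise (excitation 280 nm, emission 360 nm) over 2 min. HEPES buffer pH 7.2, 25 °C; Ki derived from rates versus concentration.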

[2] = molecular target: Adenosine 5'-monophosphoramidase HINT1 (Homo sapiens, UniProt P49773); experiment: Non-competitive inhibition of human HinT1 using tryptamine 5'-adenosine phosphoramidate as substrate compound pre-incubated for 30 secs prior substrate addition measured for 2 mins by Dixon plot analysis; how it was run: as §1
Escherichia coli [3] = experiment: Growth inhibition of Escherichia coli BW25113 at 100 uM after 40 hrs in presence of glucose as sole carbon source; type: functional, organism-based
Escherichia coli [4] = experiment: Inhibition of HinT in Escherichia coli BW25113 assessed as impaired growth at 100 uM after 40 hrs in presence of D,L-alanine as sole carbon source

| Ki [2] | inhibition (Escherichia coli [4]) | SMILES | Ki [1] | growth inhibition (GI) (Escherichia coli [3]) |
| --- | --- | --- | --- | --- |
| 457 µM |  | Nc1ncnc2c1ncn2[C@@H]1O[C@H](COC(=O)CCCc2c[nH]c3ccccc23)[C@@H](O)[C@H]1O | 393 µM |  |
| 103 µM | Active | Nc1ncnc2c1ncn2[C@@H]1O[C@H](COC(=O)NCCc2c[nH]c3ccccc23)[C@@H](O)[C@H]1O | 73 µM | inactive |
| 400 µM |  | Nc1ncnc2c1ncn2[C@@H]1O[C@H](COC(=O)CCc2c[nH]c3ccccc23)[C@@H](O)[C@H]1O | 375 µM |  |
| 715 µM |  | Cc1cn([C@H]2C[C@H](N=[N+]=[N-])[C@@H](COC(=O)NCCc3c[nH]c4ccccc34)O2)c(=O)[nH]c1=O | 565 µM |  |
| 139 µM | Active | Cc1cn([C@H]2C[C@H](N)[C@@H](COC(=O)NCCc3c[nH]c4ccccc34)O2)c(=O)[nH]c1=O | 122 µM | inactive |
| 34 µM | Active | Nc1nc2c(ncn2[C@@H]2O[C@H](COC(=O)NCCc3c[nH]c4ccccc34)[C@@H](O)[C@H]2O)c(=O)[nH]1 | 42 µM | inactive |
